In data set [1] the test system is Rattus norvegicus. As to the kind of experiment: Antiinflammatory activity in rat assessed as inhibition of carrageenan-induced paw edema at 100 mg/kg, po administered 1 hr followed by carrageenan challenge measured at 2 hrs by plethysmometer relative to control. It counts as functional. In outline: (§1)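 Rats dosed orally (test compounds 100 mg/kg; indomethacin reference 25 mg/kg). One hour later, 1% carrageenan suspension (0.05 mL/animal) was injected sub-plantar into the right hind paw. Paw size was measured by mercury-displacement plethysmometer, calibrated beforehand, at intervals after injection. Activity was calculated as percentage decrease in carrageenan-induced edema relative to control.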
In general terms: In the carrageenan paw model, swelling and tenderness develop within hours.

In data set [2] the test system is Rattus norvegicus. Kind of data set: Antiinflammatory activity in rat assessed as inhibition of carrageenan-induced paw edema at 100 mg/kg, po administered 1 hr followed by carrageenan challenge measured at 0.5 hrs by plethysmometer relative to control. It counts as functional. In outline: as §1
For data set [3], the system named is Rattus norvegicus. As to the kind of experiment: Antiinflammatory activity in rat assessed as inhibition of carrageenan-induced paw edema at 100 mg/kg, po administered 1 hr followed by carrageenan challenge measured at 1 hr by plethysmometer relative to control. The class given is functional. In outline: as §1
Data set [4] concerns Rattus norvegicus. As to the kind of experiment: Antiinflammatory activity in rat assessed as inhibition of carrageenan-induced paw edema at 100 mg/kg, po administered 1 hr followed by carrageenan challenge measured at 3 hrs by plethysmometer relative to control. The class given is functional. In outline:
as §1

Data set [5] deals with Trypanosoma brucei gambiense. As to the kind of experiment: Antitrypanosomal activity against Trypanosoma brucei gambiense GUTat 3.1 after 72 hrs by Alamar Blue assay. It counts as functional, organism-based. Conditions: GUTat 3.1, 72 h. In outline: (§2)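 T. b. gambiense GUTat 3.1 was cultured in supplemented IMDM with 10% heat-inactivated FBS at 37 °C under 5.0% CO2/95% air. Parasites were seeded in 96-well plates, and compound in 5.0% DMSO was added for 72 h. Alamar Blue was then added for 3-6 h and fluorescence read (ex 528/20, em 590/35 nm). IC50 was obtained from the plate-reader software.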

The next data set concerns Mus musculus. Kind of data set: Toxicity in ip dosed mouse measured over 72 hrs. It counts as organism-based. As to conditions: in vivo. In outline:
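Male mice, grouped, given graded intraperitoneal doses; watched continuously 6 h, then kept under observation to 72 h, monitored 4 times daily, with behavioural changes and deaths recorded. Humane endpoints applied, with CO2 euthanasia. Percentage death per dose converted to probits to derive LD50 (μM/kg); mortality rate = dead/group size ×100.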

Data set [6] deals with Trypanosoma brucei gambiense. As to the kind of experiment: Antitrypanosomal activity against Trypanosoma brucei gambiense. The class given is functional, organism-based. In outline:
as §2

The subject of data set [7] is Trypanosoma brucei brucei. Kind of data set: Antitrypanosomal activity against Trypanosoma brucei brucei after 48 hrs by Alamar blue assay. It counts as functional, organism-based. On the technique in general: Alamar Blue is a resazurin reagent that responds to reducing activity.
In data set [8] the test system is Rattus norvegicus. Kind of data set: Antiinflammatory activity in rat assessed as inhibition of carrageenan-induced paw edema at 25 mg/kg, po administered 1 hr followed by carrageenan challenge measured at 0.5 hrs by plethysmometer relative to control. The class given is functional. In outline:
as §1

For data set [9], the system named is Rattus norvegicus. Kind of data set: Antiinflammatory activity in rat assessed as inhibition of carrageenan-induced paw edema at 25 mg/kg, po administered 1 hr followed by carrageenan challenge measured at 2 hrs by plethysmometer relative to control. It counts as functional. In outline:
as §1

For data set [10], the system named is Rattus norvegicus. Kind of data set: Antiinflammatory activity in rat assessed as inhibition of carrageenan-induced paw edema at 25 mg/kg, po administered 1 hr followed by carrageenan challenge measured at 1 hr by plethysmometer relative to control. The class given is functional. In outline: as §1
The test system of data set [11] is Rattus norvegicus. Kind of data set: Antiinflammatory activity in rat assessed as inhibition of carrageenan-induced paw edema at 25 mg/kg, po administered 1 hr followed by carrageenan challenge measured at 3 hrs by plethysmometer relative to control. It counts as functional. In outline:
as §1

We go through 12 compounds from ChEMBL document CHEMBL4152268, “Synthesis of proline derived benzenesulfonamides: A potent anti-Trypanosoma brucei gambiense agent” (Eur J Med Chem, 2018).

The structures appear in SMILES notation.

The inhibition in vivo is the percentage by which the read-out fell short of the control. For orientation: IC50 means the concentration needed to halve the response being measured. A higher IC50 goes with weaker potency. As to `Cc1ccccc1S(=O)(=O)N1CCC[C@H]1C(=O)Nc1ccc(C(=O)O)cc1`, the inhibition in vivo at 100 mg/kg in the data set with Rattus norvegicus [1] was 36.3%; with Rattus norvegicus [2], 35.8%; in the data set with Rattus norvegicus [3] it was 39.4%; in the data set on Rattus norvegicus [4], 40%. This compound yielded an IC50 in data set [5] of 134 nM. The LD50 in the data set on Mus musculus was 13.09 µM/g.
On to `CCS(=O)(=O)N1CCCc2cc(NS(=O)(=O)c3ccccc3F)ccc21`, for which the IC50 in data set [6] is 1300 nM.
For `O=C(O)c1ccc(NC(=O)[C@@H]2CCCN2S(=O)(=O)c2ccccc2)cc1`, the inhibition in vivo at 100 mg/kg in the data set with Rattus norvegicus [1] was 29.4%; with Rattus norvegicus [2], 23.6%; in the data set on Rattus norvegicus [3], 26.3%; with Rattus norvegicus [4] it was 31.1%. The same compound yielded an IC50 in data set [5] of 159 nM. In addition, the LD50 in the data set on Mus musculus worked out at 10.06 µM/g.
As for `O=C(O)c1ccc(NC(=O)[C@@H]2CCCN2S(=O)(=O)c2ccc([N+](=O)[O-])cc2)cc1`, the inhibition in vivo at 100 mg/kg worked out at 50.1% with Rattus norvegicus [1], 42.1% with Rattus norvegicus [2], 45.9% in the data set on Rattus norvegicus [3] and 52.3% in the data set with Rattus norvegicus [4]. The compound further came in with an IC50 in data set [5] of 2 nM. This compound also came in with an LD50 in the data set on Mus musculus of 8.65 µM/g.
Regarding `Cc1ccc(S(=O)(=O)N2CCC[C@H]2C(=O)Nc2ccc(C(=O)O)cc2)cc1`, the inhibition in vivo at 100 mg/kg in the data set with Rattus norvegicus [1] worked out at 36.3%; with Rattus norvegicus [2], 28.8%; in the data set on Rattus norvegicus [3], 31.5%; with Rattus norvegicus [4], 35.3%. In data set [5], this compound returned an IC50 of 101 nM. For the same compound, in the data set on Mus musculus, the LD50 amounted to 11.92 µM/g.
As to `O=C(O)c1ccc(NC(=O)[C@@H]2CC(O)CN2S(=O)(=O)c2ccccc2)cc1` (stereo partly specified), the inhibition in vivo at 100 mg/kg with Rattus norvegicus [1] was 27.3%; with Rattus norvegicus [2], 33.9%; with Rattus norvegicus [3] it was 24.7%; with Rattus norvegicus [4], 1.85%. This compound returned an IC50 in data set [5] of 160 nM. Also, the LD50 in the data set with Mus musculus came out at 12.07 µM/g.
As for `O=C(O)c1ccc(NC(=O)[C@@H]2CC(O)CN2S(=O)(=O)c2ccc([N+](=O)[O-])cc2)cc1` (stereo partly specified), the inhibition in vivo at 100 mg/kg in the data set with Rattus norvegicus [1] amounted to 52.2%; in the data set on Rattus norvegicus [2] it was 44.1%; with Rattus norvegicus [3], 48.5%; in the data set on Rattus norvegicus [4], 62.8%. In addition, in data set [5], the 50% inhibitory concentration (IC50) was found to be 144 nM. Further, the LD50 in the data set on Mus musculus was determined as 10.28 µM/g.
Consider `Cc1ccc(S(=O)(=O)N2CC(O)C[C@H]2C(=O)Nc2ccc(C(=O)O)cc2)cc1` (stereo partly specified), for which the inhibition in vivo at 100 mg/kg came to 67.2% in the data set with Rattus norvegicus [1], 58% with Rattus norvegicus [2], 60% in the data set with Rattus norvegicus [3] and 84% in the data set on Rattus norvegicus [4]. In data set [5], this compound yielded an IC50 of 155 nM. Moreover, the LD50 in the data set on Mus musculus amounted to 12.01 µM/g.
Take `Cc1ccccc1S(=O)(=O)N1CC(O)C[C@H]1C(=O)Nc1ccc(C(=O)O)cc1` (stereo partly specified): the inhibition in vivo at 100 mg/kg with Rattus norvegicus [1] amounted to 23.4%; in the data set on Rattus norvegicus [2] it was 38.6%; in the data set on Rattus norvegicus [3] it was 21.2%; with Rattus norvegicus [4], 25.3%. Further, the IC50 in data set [5] was determined as 157 nM. This compound came in with an LD50 with Mus musculus of 9.98 µM/g.
Take `Nc1nc(N)nc(Nc2ccc([As]3SCC(CO)S3)cc2)n1` (stereo unspecified) [MELARSOPROL]: inhibition in data set [5] was half-maximal at 5 nM (IC50). The compound also gave an LD50 in the data set on Mus musculus of 8.75 µM/g.
`CCCCN(CCCC)c1c([N+](=O)[O-])cc(S(=O)(=O)Nc2ccccc2)cc1[N+](=O)[O-]` yielded an IC50 in data set [7] of 120 nM.
For the compound `COc1ccc2c(c1)c(CC(=O)O)c(C)n2C(=O)c1ccc(Cl)cc1` [INDOMETHACIN], the inhibition in vivo at 25 mg/kg in the data set on Rattus norvegicus [8] was 56.9%; in the data set with Rattus norvegicus [9], 64.8%; in the data set on Rattus norvegicus [10] it was 63.5%; in the data set on Rattus norvegicus [11] it was 63.6%.
